The source of these data is PubChem BioAssay.

Experiment [1] is described as follows: Her2 expression decrease, cell viability multiplex – SKBR3 breast tumor cells, AlphaScreen, ATP viability, primary screen (AID 461;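 active means Her2 level under about 52% in both replicate screens, with viability over 70% of control, limit read from the data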;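 on Her2 level: lower value means less Her2 protein in the cells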;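 on viability: percent of carrier control wells set as 100% viability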). The following applies: SKBR3 Her2 protein level, 18-24 h, measured here: SKBR3 viability, ATP luminescence, at 10 µM. (In Alpha technology, singlet oxygen from a donor bead excites a nearby acceptor bead.)
Experiment [2] addresses Receptor tyrosine-protein kinase erbB-2 (Homo sapiens) (UniProt P04626). The description is as above. Conditions: 18-24 h, at 10 µM, stronger effect = lower value.
A short description of experiment [3]: reduced viability of SK-BR-3 breast cancer cells – cell-based, 24 h, human, pilot screen (AID 572;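 active means viability at or below 10% of carrier control in both of two separate runs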;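 further: compound exposure lasted between 18 and 24 h rather than exactly 24 h; 100% = carrier-treated control wells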). The following applies: SK-BR-3 viability, CellTiter-Glo luminescence, at 10 µM, stronger effect = lower value.
A short description of experiment [4]: HUVEC growth inhibition – cell-based, human, primary screen (AID 575;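 active means viability at or below 30% in both replicate assays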;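 further: 100% = median of untreated cell wells with 0.1% DMSO on each plate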). Conditions: HUVEC proliferation, CellTiter-Glo luminescence, 72 h; at 10 µM; stronger effect = lower value. Summed up: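 Test system: HUVEC primary cells. Quantity: 1250 endothelial cells in each well. Dosing: single-point 10 µM, DMSO 0.1% final. Incubation: 72 h treatment at 37 °C. Measured by: CTG luminescence. Control set: DMSO cell controls and MePR drug controls. Plate: collagen-coated 384-well format.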
(Cellular ATP, detected with luciferase, serves as a proxy for viable cell number.)

Experiment [5] in a line: H69AR cell proliferation blockers – human, duplicate replicates, primary screen (AID 580;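 active means viability at or under a set limit in both replicates, limit being median viability minus 3 SD, cut at about 48% in these data, passing the limit was not always enough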;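 further: 100% = mean luminescence of untreated wells and 0% = no signal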). Conditions: H69AR lung tumor cells viability, ATP luminescence, 72 h; at 10 µM; stronger effect = lower value.
Experiment [6] can be described thus: MRP1 drug-resistance reversers in H69AR cells – cell-based, doxorubicin co-treatment, pilot screen (AID 601). The following applies: CellTiter-Glo, 72 h, at 10 µM; for differential viability (reversal): stronger effect = higher value.
Experiment [7] in a line: yeast transport mutant growth inhibition pilot in 384-well plates, post-Golgi transport modulator project (AID 636; in the data active means inhibition above about 31%). Conditions: absorbance 615 nm, about 18 h, stronger effect = higher value.
A short description of experiment [8]: growth suppression of yeast trafficking mutant, preliminary HTS, modulators of trafficking downstream of Golgi apparatus project, 1536-format plate, OD 615 nm (AID 637; in the data active means inhibition above about 30%). Conditions: yeast transport mutant growth, absorbance 615 nm, 18 h; stronger effect = higher value.
The mark [9] stands for this setting: H69AR cells + 2 uM doxorubicin, measured here: viability with 2 uM doxorubicin, stronger effect = lower value.
Setting [10] is: H69AR cells, compound alone cytotoxicity.

Calls of active or inactive are those of the source.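 How the source made its calls, unless noted: active means viability loss from added drug above about 55%, and viability with drug at most 40%, in both replicates (limit read from the data, passing the limit was not always enough); inconclusive means both conditions met in only one replicate; inactive means neither replicate meets both conditions.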

Sequence of Receptor tyrosine-protein kinase erbB-2 (Homo sapiens) (P04626 whole entry, looked up): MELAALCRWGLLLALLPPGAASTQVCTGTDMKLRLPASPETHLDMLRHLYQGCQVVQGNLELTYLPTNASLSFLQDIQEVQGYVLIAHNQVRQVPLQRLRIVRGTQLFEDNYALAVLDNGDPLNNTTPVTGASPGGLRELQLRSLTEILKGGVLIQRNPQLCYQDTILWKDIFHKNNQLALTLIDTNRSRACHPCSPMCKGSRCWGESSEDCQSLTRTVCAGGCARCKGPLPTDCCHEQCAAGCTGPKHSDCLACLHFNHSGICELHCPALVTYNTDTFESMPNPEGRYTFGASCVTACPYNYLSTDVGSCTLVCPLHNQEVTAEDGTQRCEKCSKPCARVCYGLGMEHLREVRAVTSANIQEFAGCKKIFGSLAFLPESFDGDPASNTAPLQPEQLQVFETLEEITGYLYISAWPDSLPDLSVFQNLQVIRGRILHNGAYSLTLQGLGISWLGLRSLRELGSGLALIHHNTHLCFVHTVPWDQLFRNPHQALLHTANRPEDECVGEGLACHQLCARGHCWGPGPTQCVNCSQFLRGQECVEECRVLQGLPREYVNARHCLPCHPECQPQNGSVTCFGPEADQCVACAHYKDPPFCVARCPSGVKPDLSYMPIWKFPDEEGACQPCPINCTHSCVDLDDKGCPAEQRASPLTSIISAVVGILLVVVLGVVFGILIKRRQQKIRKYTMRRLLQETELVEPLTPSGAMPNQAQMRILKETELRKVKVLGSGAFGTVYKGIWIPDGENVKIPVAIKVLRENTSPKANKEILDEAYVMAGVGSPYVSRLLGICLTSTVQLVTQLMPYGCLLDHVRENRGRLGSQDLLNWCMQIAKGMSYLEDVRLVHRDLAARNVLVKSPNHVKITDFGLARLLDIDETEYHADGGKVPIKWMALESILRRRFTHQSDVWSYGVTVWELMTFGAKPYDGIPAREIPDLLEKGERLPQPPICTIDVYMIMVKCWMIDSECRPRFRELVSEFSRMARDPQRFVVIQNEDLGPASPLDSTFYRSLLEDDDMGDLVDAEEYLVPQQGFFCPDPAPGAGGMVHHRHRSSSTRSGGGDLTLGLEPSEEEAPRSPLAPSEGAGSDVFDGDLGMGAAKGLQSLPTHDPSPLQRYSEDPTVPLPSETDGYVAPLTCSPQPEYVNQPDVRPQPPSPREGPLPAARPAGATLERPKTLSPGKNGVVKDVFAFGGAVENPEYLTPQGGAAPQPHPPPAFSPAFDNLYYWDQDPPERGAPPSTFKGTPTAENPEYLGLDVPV

As to `CN(C)CCCN1C(=O)c2oc3ccccc3c(=O)c2C1c1cccs1` (stereo not given), the viability (commonly a read-out of living cells in per cent, often relative to untreated cells) in experiment [1] was 110%; in experiment [3], 110% (inactive); in experiment [4] it was 99% (inactive); in experiment [5] it was 86.1% (inactive); in experiment [6] (setting [9]), 80.8%; in experiment [6] (setting [10]) it was 86.1%. The Her2 level in experiment [2] was 93.5% (inactive). For the same molecule, the differential viability (reversal) in experiment [6] (H69AR cells + 2 uM doxorubicin) is 5.31% (inactive). In addition, the inhibition – broadly, the drop in the measured response relative to a control, in per cent – was -1.95% (inactive) in experiment [7] and 1.67% (inactive) in experiment [8].

On to `S=c1[nH]nc(Cc2ccccc2)n1-c1ccccc1`, for which the viability in experiment [1] was 108%; in experiment [3] it was 108% (inactive); in experiment [4], 113% (inactive); in experiment [5], 92.9% (inactive); in experiment [6] (setting [9]) it was 86.7%; in experiment [6] (setting [10]), 92.9%. Also, in experiment [2], the Her2 level is 112% (inactive). Further, in experiment [6] (H69AR cells + 2 uM doxorubicin), the differential viability (reversal) is 6.14% (inactive). Moreover, the inhibition in experiment [7] is -4.1% (inactive); in experiment [8], -6.33% (inactive).

Regarding `CC(=O)N1CCc2cc(S(=O)(=O)NC(CC(C)C)C(=O)N3CCn4c3nc3ccccc34)ccc21` (stereo not given), the viability is 88.5% in experiment [1]; 88.5% (inactive) in experiment [3]; 92% (inactive) in experiment [4]; 97.6% (inactive) in experiment [5]; 101% in experiment [6] (setting [9]); 97.6% in experiment [6] (setting [10]). In addition, the Her2 level in experiment [2] was 87.5% (inactive). In experiment [6] (H69AR cells + 2 uM doxorubicin), the differential viability (reversal) is -3.44% (inactive). The figures for the inhibition in experiment [7] and in experiment [8] were -4.4% (inactive) and 1.8% (inactive), respectively.

Take `COc1cc(C2c3c(n[nH]c3C)C(=O)N2c2ccc(Br)cc2)ccc1O` (stereo not given): the viability is 95% in experiment [1]; 95% (inactive) in experiment [3]; 73.9% (inactive) in experiment [4]; 87.8% (inactive) in experiment [5]; 82.2% in experiment [6] (setting [9]); 87.8% in experiment [6] (setting [10]). In addition, in experiment [2], the Her2 level is 62.5% (inactive). Also, in experiment [6] (H69AR cells + 2 uM doxorubicin), the differential viability (reversal) was 5.68% (inactive). Moreover, the inhibition in experiment [7] was -0.13% (inactive); in experiment [8] it was -1% (inactive).

Take `Cc1nc2ccccc2c(=O)n1/N=C/c1ccncc1`: the viability in experiment [1] was 95%; in experiment [3] it was 95% (inactive); in experiment [4], 105% (inactive); in experiment [5] it was 103% (inactive); in experiment [6] (setting [9]) it was 91.1%; in experiment [6] (setting [10]) it was 103%. The Her2 level in experiment [2] was 99.5% (inactive). Besides, the differential viability (reversal) in experiment [6] (H69AR cells + 2 uM doxorubicin) was 12.4% (inactive). Moreover, the inhibition in experiment [7] was -6.13% (inactive); in experiment [8], -1.94% (inactive).

Regarding `CCOC(=O)CNC(=O)c1c(C)nn(-c2ccccc2)c1Cl`, the viability is 98.5% in experiment [1]; 98.5% (inactive) in experiment [3]; 96.2% (inactive) in experiment [4]; 90% (inactive) in experiment [5]; 90.9% in experiment [6] (setting [9]); 90% in experiment [6] (setting [10]). Moreover, the Her2 level in experiment [2] was 86.5% (inactive). In experiment [6] (H69AR cells + 2 uM doxorubicin), the differential viability (reversal) was -0.915% (inactive). The results for the inhibition in experiment [7] and in experiment [8] were -2.63% (inactive) and -7.27% (inactive), respectively.

Consider `O=C(NCC(c1cccnc1)N1CCN(c2ccc(F)cc2)CC1)c1ccc(F)cc1` (stereo not given), for which the viability in experiment [1] is 90%; in experiment [3], 90% (inactive); in experiment [4], 103% (inactive); in experiment [5], 92.7% (inactive); in experiment [6] (setting [9]) it was 91%; in experiment [6] (setting [10]), 92.7%. The Her2 level in experiment [2] was 86.5% (inactive). The differential viability (reversal) in experiment [6] (H69AR cells + 2 uM doxorubicin) is 1.7% (inactive). Also, the inhibition in experiment [7] was -3.11% (inactive); in experiment [8], 8.25% (inactive).

With `Cc1ccc(S(=O)(=O)N2CCOCC(=O)NCCOCCNC(=O)COCC2)cc1`, the viability in experiment [1] is 93.5%; in experiment [3], 93.5% (inactive); in experiment [4], 95.4% (inactive); in experiment [5], 106% (inactive); in experiment [6] (setting [9]) it was 96.9%; in experiment [6] (setting [10]), 106%. Besides, the Her2 level in experiment [2] is 102% (inactive). Moreover, the differential viability (reversal) in experiment [6] (H69AR cells + 2 uM doxorubicin) is 8.95% (inactive). Moreover, the inhibition is -4.13% (inactive) in experiment [7] and -4.26% (inactive) in experiment [8].

On to `O=C(NCc1cccs1)C1CC(=O)N(c2ccccc2)C1` (stereo not given), for which the viability is 96.5% in experiment [1]; 96.5% (inactive) in experiment [3]; 123% (inactive) in experiment [4]; 111% (inactive) in experiment [5]; 101% in experiment [6] (setting [9]); 111% in experiment [6] (setting [10]). In addition, the Her2 level in experiment [2] was 105% (inactive). In addition, the differential viability (reversal) in experiment [6] (H69AR cells + 2 uM doxorubicin) is 9.26% (inactive). In addition, the inhibition in experiment [7] was -0.13% (inactive); in experiment [8] it was -2.3% (inactive).

Regarding `CCc1nnc(NC(=O)CSc2nnc(CSc3nc(C)cc(C)n3)n2CC)s1`, the viability in experiment [1] is 100%; in experiment [3], 100% (inactive); in experiment [4], 84.1% (inactive); in experiment [5] it was 88.7% (inactive); in experiment [6] (setting [9]), 86.9%; in experiment [6] (setting [10]), 88.7%. For the same molecule, the Her2 level in experiment [2] is 116% (inactive). For the same molecule, the differential viability (reversal) in experiment [6] (H69AR cells + 2 uM doxorubicin) is 1.79% (inactive). Besides, the inhibition in experiment [7] was 0.77% (inactive); in experiment [8] it was 22.5% (inactive).

For `CN(C(=O)CSc1nc2c(c(=O)[nH]1)CCCC2)C1CCCCC1`, the viability in experiment [1] was 95%; in experiment [3], 95% (inactive); in experiment [4] it was 77.1% (inactive); in experiment [5] it was 93.3% (inactive); in experiment [6] (setting [9]) it was 92.2%; in experiment [6] (setting [10]), 93.3%. In addition, in experiment [2], the Her2 level is 105% (inactive). The differential viability (reversal) in experiment [6] (H69AR cells + 2 uM doxorubicin) was 1.09% (inactive). Also, the results for the inhibition in experiment [7] and in experiment [8] were -1.97% (inactive) and -8.89% (inactive), respectively.

In the case of `Cc1cnn(Cc2ccccc2)c1N`, the viability in experiment [1] was 115%; in experiment [3] it was 115% (inactive); in experiment [4], 84.3% (inactive); in experiment [5], 88.7% (inactive); in experiment [6] (setting [9]) it was 77.6%; in experiment [6] (setting [10]) it was 88.7%. The Her2 level in experiment [2] is 73.5% (inactive). For the same molecule, in experiment [6] (H69AR cells + 2 uM doxorubicin), the differential viability (reversal) was 11.2% (inactive). Also, the values for the inhibition in experiment [7] and in experiment [8] were -6.08% (inactive) and 4.76% (inactive), respectively.

In the case of `Cc1ccc(C)c(S(=O)(=O)NCc2cccnc2)c1`, the viability in experiment [1] was 92%; in experiment [3], 92% (inactive); in experiment [4], 108% (inactive); in experiment [5], 92.8% (inactive); in experiment [6] (setting [9]), 91.5%; in experiment [6] (setting [10]), 92.8%. In experiment [2], the Her2 level was 87.5% (inactive). The differential viability (reversal) in experiment [6] (H69AR cells + 2 uM doxorubicin) is 1.22% (inactive). In addition, the inhibition in experiment [7] was -5.33% (inactive); in experiment [8], -6.19% (inactive).

As for `COc1ccc(S(=O)(=O)N(C)CC(=O)N2CCCCC2)cc1Cl`, the viability in experiment [1] is 80%; in experiment [3], 80% (inactive); in experiment [4] it was 96.6% (inactive); in experiment [5], 93.5% (inactive); in experiment [6] (setting [9]) it was 87.4%; in experiment [6] (setting [10]), 93.5%. For the same molecule, the Her2 level in experiment [2] is 106% (inactive). Further, the differential viability (reversal) in experiment [6] (H69AR cells + 2 uM doxorubicin) is 6.07% (inactive). For the same molecule, the inhibition in experiment [7] is -5.41% (inactive); in experiment [8], 1.8% (inactive).

In the case of `Cn1c(=O)cc(OCC(=O)NCCCN2CCN(c3cccc(Cl)c3)CC2)c2ccccc21`, the viability in experiment [1] is 85.5%; in experiment [3], 85.5% (inactive); in experiment [4] it was 48.7% (inactive); in experiment [5], 63.7% (inactive); in experiment [6] (setting [9]), 65.1%; in experiment [6] (setting [10]) it was 63.7%. The Her2 level in experiment [2] is 74.5% (inactive). In experiment [6] (H69AR cells + 2 uM doxorubicin), the differential viability (reversal) was -1.39% (inactive). For the same molecule, the inhibition is -6.53% (inactive) in experiment [7] and -2.62% (inactive) in experiment [8].

`COc1ccc(-c2cc(C(F)(F)F)n3nc(C(=O)N4CCOCC4)nc3n2)cc1`: the viability in experiment [1] is 88%; in experiment [3], 88% (inactive); in experiment [4], 101% (inactive); in experiment [5], 94.1% (inactive); in experiment [6] (setting [9]), 89.6%; in experiment [6] (setting [10]), 94.1%. In addition, in experiment [2], the Her2 level is 116% (inactive). Besides, the differential viability (reversal) in experiment [6] (H69AR cells + 2 uM doxorubicin) was 4.48% (inactive). Besides, the inhibition in experiment [7] is -0.64% (inactive); in experiment [8] it was -4.17% (inactive).
